Assay [1] can be described thus: Her2 expression decrease, cell viability multiplex – SKBR3 breast tumor cells, AlphaScreen, ATP viability, primary screen (AID 461;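 active = Her2 level under about 52% in both replicate screens, with viability over 70% of control, limit read from the data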;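 for Her2 level: lower value means less Her2 protein in the cells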;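 for viability: percent of carrier control wells set as 100% viability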). The following applies: SKBR3 Her2 protein level, 18-24 h, measured here: SKBR3 viability, ATP luminescence, at 10 µM. For orientation: Alpha assays give light when donor and acceptor beads are brought close together.
For assay [2], the target named is Receptor tyrosine-protein kinase erbB-2 (Homo sapiens) (UniProt P04626). The description is as above. The following applies: 18-24 h, at 10 µM, stronger effect = lower value.
Sequence of Receptor tyrosine-protein kinase erbB-2 (Homo sapiens) (P04626 whole entry, looked up): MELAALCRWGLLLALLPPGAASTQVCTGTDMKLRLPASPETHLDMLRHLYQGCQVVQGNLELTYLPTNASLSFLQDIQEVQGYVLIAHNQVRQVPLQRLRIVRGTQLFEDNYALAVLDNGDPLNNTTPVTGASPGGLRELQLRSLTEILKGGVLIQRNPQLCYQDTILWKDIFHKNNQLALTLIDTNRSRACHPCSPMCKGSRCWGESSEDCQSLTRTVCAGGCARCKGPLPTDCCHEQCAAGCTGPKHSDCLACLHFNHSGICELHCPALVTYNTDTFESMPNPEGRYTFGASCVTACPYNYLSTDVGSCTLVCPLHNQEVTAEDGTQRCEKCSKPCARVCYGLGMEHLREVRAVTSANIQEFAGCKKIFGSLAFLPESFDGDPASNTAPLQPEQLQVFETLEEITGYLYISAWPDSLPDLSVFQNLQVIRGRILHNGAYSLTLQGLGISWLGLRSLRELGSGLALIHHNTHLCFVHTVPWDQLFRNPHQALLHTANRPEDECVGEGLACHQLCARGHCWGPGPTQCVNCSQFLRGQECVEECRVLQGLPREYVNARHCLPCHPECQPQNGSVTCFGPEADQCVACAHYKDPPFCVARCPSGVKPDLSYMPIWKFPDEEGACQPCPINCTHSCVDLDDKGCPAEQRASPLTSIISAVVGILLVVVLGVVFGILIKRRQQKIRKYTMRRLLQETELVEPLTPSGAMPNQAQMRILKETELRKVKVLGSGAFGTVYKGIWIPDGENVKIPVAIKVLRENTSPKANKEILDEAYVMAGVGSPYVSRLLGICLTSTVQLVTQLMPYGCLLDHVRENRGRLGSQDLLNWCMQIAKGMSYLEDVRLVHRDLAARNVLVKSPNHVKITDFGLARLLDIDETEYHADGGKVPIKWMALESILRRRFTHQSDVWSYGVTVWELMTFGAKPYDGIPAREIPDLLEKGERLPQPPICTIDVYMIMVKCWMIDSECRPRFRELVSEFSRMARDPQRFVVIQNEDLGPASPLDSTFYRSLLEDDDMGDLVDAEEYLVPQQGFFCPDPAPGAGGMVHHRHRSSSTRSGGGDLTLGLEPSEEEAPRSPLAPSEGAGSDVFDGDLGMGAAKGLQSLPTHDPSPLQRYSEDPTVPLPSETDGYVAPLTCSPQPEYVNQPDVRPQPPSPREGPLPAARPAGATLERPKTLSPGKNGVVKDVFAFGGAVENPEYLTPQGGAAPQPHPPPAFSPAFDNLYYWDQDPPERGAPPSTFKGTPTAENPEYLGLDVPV
Assay [3] is described as follows: reduced viability of SK-BR-3 breast cancer cells – cell-based, 24 h, human, pilot screen (AID 572;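 active = viability at or below 10% of carrier control in both of two separate runs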;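 note: compound exposure lasted between 18 and 24 h rather than exactly 24 h; 100% = carrier-treated control wells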). The following applies: SK-BR-3 viability, CellTiter-Glo luminescence, at 10 µM, stronger effect = lower value.
The nature of assay [4]: HUVEC growth inhibition – cell-based, human, primary screen (AID 575;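 active = viability at or below 30% in both replicate assays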;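 note: 100% = median of untreated cell wells with 0.1% DMSO on each plate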). The following applies: HUVEC proliferation, CellTiter-Glo luminescence, 72 h; at 10 µM; stronger effect = lower value. In a few lines:
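system = HUVEC primary cells | amount = 1250 cells/well | buffer or medium = supplemented EBM, 2% fetal bovine serum | dosing = single-point 10 µM, DMSO 0.1% final | times = 72 h compound incubation | detection = CTG luminescence | read-out = % viability relative to median vehicle-well signal on each plate | control set = vehicle and MePR control wells | format = collagen-coated 384-well format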
On the technique in general: In ATP-based viability assays light output follows the ATP content of the culture.

Assay [5] in a line: H69AR cell proliferation blockers – human, duplicate replicates, primary screen (AID 580;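 active = viability at or under a set limit in both replicates, limit being median viability minus 3 SD, cut at about 48% in these data, passing the limit was not always enough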;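 note: 100% = mean luminescence of untreated wells and 0% = no signal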). The following applies: H69AR lung tumor cells viability, ATP luminescence, 72 h; at 10 µM; stronger effect = lower value.
Assay [6] can be described thus: MRP1 drug-resistance reversers in H69AR cells – cell-based, doxorubicin co-treatment, pilot screen (AID 601). The following applies: CellTiter-Glo, 72 h, at 10 µM; for differential viability (reversal): stronger effect = higher value.
Assay [7] in a line: yeast transport mutant growth inhibition pilot in 384-well plates, post-Golgi transport modulator project (AID 636; in the data active = inhibition above about 31%). The following applies: absorbance 615 nm, about 18 h, stronger effect = higher value.
A short description of assay [8]: growth suppression of yeast trafficking mutant, preliminary HTS, modulators of trafficking downstream of Golgi apparatus project, 1536-format plate, OD 615 nm (AID 637; in the data active = inhibition above about 30%). The settings on record: yeast transport mutant growth, absorbance 615 nm, 18 h; stronger effect = higher value.
[9] abbreviates: H69AR cells + 2 uM doxorubicin, measured here: viability with 2 uM doxorubicin, stronger effect = lower value.
Where [10] appears, read: H69AR cells, compound alone cytotoxicity.

Structures are written as SMILES. The source made the active and inactive calls.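 Rule for the calls, unless noted: active = viability loss from added drug above about 55%, and viability with drug at most 40%, in both replicates (limit read from the data, passing the limit was not always enough); inconclusive = both conditions met in only one replicate; inactive = neither replicate meets both conditions.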

As for `COc1cccc(NS(=O)(=O)c2cc(C)sc2C)c1`, the viability – broadly, a read-out of living cells in per cent, often relative to untreated cells – is 93.5% in assay [1]; 93.5% (inactive) in assay [3]; 97.5% (inactive) in assay [4]; 94.3% (inactive) in assay [5]; 92.1% in assay [6] (setting [9]); 94.3% in assay [6] (setting [10]). For the same compound, the Her2 level in assay [2] is 94% (inactive). For the same compound, in assay [6] (H69AR cells + 2 uM doxorubicin), the differential viability (reversal) was 2.18% (inactive). In addition, the inhibition – broadly, the change of the read-out against control, counted positive when it falls – in assay [7] is -2.89% (inactive); in assay [8], -6.67% (inactive).

Turning to `CCOC(=O)C1=C(C)NC(C)=C(C(=O)OCC)C1C(=O)OC1CCOC1=O` (stereo not given), the viability in assay [1] is 104%; in assay [3], 104% (inactive); in assay [4], 87.5% (inactive); in assay [5], 93.8% (inactive); in assay [6] (setting [9]), 91.4%; in assay [6] (setting [10]), 93.8%. Moreover, the Her2 level in assay [2] was 85% (inactive). Further, in assay [6] (H69AR cells + 2 uM doxorubicin), the differential viability (reversal) was 2.32% (inactive). The inhibition is -5.27% (inactive) in assay [7] and 0.95% (inactive) in assay [8].

On to `Cc1c(C(=O)NCc2cccnc2)sc2ncn(CC(=O)N3CCCCC3C)c(=O)c12` (stereo not given), for which the viability in assay [1] is 98%; in assay [3], 98% (inactive); in assay [4], 102% (inactive); in assay [5], 97% (inactive); in assay [6] (setting [9]), 95.8%; in assay [6] (setting [10]) it was 97%. In assay [2], the Her2 level is 88.5% (inactive). In addition, the differential viability (reversal) in assay [6] (H69AR cells + 2 uM doxorubicin) is 1.24% (inactive). In addition, the inhibition in assay [7] was -0.79% (inactive); in assay [8] it was 1.61% (inactive).

Turning to `CC(=O)c1ccc(NS(=O)(=O)c2ccccc2)cc1`, the viability in assay [1] is 95%; in assay [3], 95% (inactive); in assay [4] it was 91.5% (inactive); in assay [5], 98.6% (inactive); in assay [6] (setting [9]), 91.6%; in assay [6] (setting [10]), 98.6%. The Her2 level in assay [2] is 137% (inactive). Further, in assay [6] (H69AR cells + 2 uM doxorubicin), the differential viability (reversal) is 7.02% (inactive). Moreover, the values for the inhibition in assay [7] and in assay [8] were 4.42% (inactive) and 5.33% (inactive), respectively.

`CCOC(=O)C1=C(O)CCn2c1nc1ccccc12`: the viability was 122% in assay [1]; 122% (inactive) in assay [3]; 101% (inactive) in assay [4]; 101% (inactive) in assay [5]; 83.6% in assay [6] (setting [9]); 101% in assay [6] (setting [10]). In assay [2], the Her2 level is 116% (inactive). Also, the differential viability (reversal) in assay [6] (H69AR cells + 2 uM doxorubicin) is 17.7% (inactive). Also, the inhibition was -8.9% (inactive) in assay [7] and 0% (inactive) in assay [8].

As to `COCCNC(=O)C1CCCN(c2ncccn2)C1` (stereo not given), the viability in assay [1] was 93%; in assay [3], 93% (inactive); in assay [4], 98.8% (inactive); in assay [5], 89.8% (inactive); in assay [6] (setting [9]), 98.5%; in assay [6] (setting [10]), 89.8%. Also, the Her2 level in assay [2] is 79% (inactive). Also, in assay [6] (H69AR cells + 2 uM doxorubicin), the differential viability (reversal) was -8.68% (inactive). Further, the figures for the inhibition in assay [7] and in assay [8] were -7.81% (inactive) and 1.27% (inactive), respectively.

With `Cc1cccc(C)c1OCc1nnc2c3cnn(C)c3ncn12`, the viability in assay [1] was 100%; in assay [3], 100% (inactive); in assay [4], 105% (inactive); in assay [5], 91.9% (inactive); in assay [6] (setting [9]), 94%; in assay [6] (setting [10]) it was 91.9%. The Her2 level in assay [2] was 138% (inactive). For the same compound, the differential viability (reversal) in assay [6] (H69AR cells + 2 uM doxorubicin) is -2.03% (inactive). Besides, the inhibition in assay [7] is -2.11% (inactive); in assay [8], -4.59% (inactive).

`O=C(CSc1ncnc2ccccc12)NCCCO`: the viability is 104% in assay [1]; 104% (inactive) in assay [3]; 103% (inactive) in assay [4]; 103% (inactive) in assay [5]; 91.1% in assay [6] (setting [9]); 103% in assay [6] (setting [10]). Also, in assay [2], the Her2 level was 80% (inactive). Also, the differential viability (reversal) in assay [6] (H69AR cells + 2 uM doxorubicin) was 12.2% (inactive). The inhibition in assay [7] was -0.65% (inactive); in assay [8], 4.92% (inactive).

In the case of `Cc1ccc(NC(=O)C2CCCN(S(=O)(=O)c3cnc[nH]3)C2)c(Br)c1` (stereo not given), the viability is 88.5% in assay [1]; 88.5% (inactive) in assay [3]; 88.1% (inactive) in assay [4]; 101% (inactive) in assay [5]; 93.3% in assay [6] (setting [9]); 101% in assay [6] (setting [10]). Moreover, the Her2 level in assay [2] is 92% (inactive). Further, the differential viability (reversal) in assay [6] (H69AR cells + 2 uM doxorubicin) was 8.17% (inactive). The inhibition was -0.93% (inactive) in assay [7] and -1.97% (inactive) in assay [8].

`COc1ccc2c(CC(=O)Nc3nnc(C4CC4)s3)coc2c1`: the viability is 120% in assay [1]; 120% (inactive) in assay [3]; 89.4% (inactive) in assay [4]; 99.4% (inactive) in assay [5]; 94.1% in assay [6] (setting [9]); 99.4% in assay [6] (setting [10]). The Her2 level in assay [2] is 81% (inactive). In addition, in assay [6] (H69AR cells + 2 uM doxorubicin), the differential viability (reversal) is 5.3% (inactive). Moreover, the inhibition in assay [7] was -7.26% (inactive); in assay [8], -1.9% (inactive).

Turning to `Cc1c(=O)n(OCc2ccccn2)c2ccccc2[n+]1[O-]`, the viability in assay [1] was 84%; in assay [3], 84% (inactive); in assay [4], 105% (inactive); in assay [5], 94.2% (inactive); in assay [6] (setting [9]), 86%; in assay [6] (setting [10]), 94.2%. Further, in assay [2], the Her2 level was 76% (inactive). For the same compound, the differential viability (reversal) in assay [6] (H69AR cells + 2 uM doxorubicin) is 8.18% (inactive). Also, the inhibition in assay [7] was -5.92% (inactive); in assay [8], -1.27% (inactive).

Turning to `O=C(NCc1ccco1)C1(S(=O)(=O)c2ccc(Cl)cc2)CC1`, the viability was 94% in assay [1]; 94% (inactive) in assay [3]; 103% (inactive) in assay [4]; 71.2% (inactive) in assay [5]; 92.8% in assay [6] (setting [9]); 71.2% in assay [6] (setting [10]). Also, the Her2 level in assay [2] is 86% (inactive). Moreover, in assay [6] (H69AR cells + 2 uM doxorubicin), the differential viability (reversal) is -21.5% (inactive). For the same compound, the values for the inhibition in assay [7] and in assay [8] were -0.65% (inactive) and 24.1% (inactive), respectively.
